Results reported in ChEMBL document CHEMBL3272032, “Antifolate studies. Activities of 40 potential antimalarial compounds against sensitive and chlorguanide triazine resistant strains of folate-requiring bacteria and Escherichia coli” (J Med Chem, 1977).
Activity calls are given as the source filed them. The rule behind the calls is not given here.

Legend:
[1] = tested on: Enterococcus faecium; assay: Fold increase in resistance, ratio of IC50 for chlorguanide triazine-resistant Streptococcus faecium ATCC 8043 to IC50 for sensitive Streptococcus faecium ATCC 8043; assay type: functional
Outline: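 Resistant S. faecium substrain raised by serial transfer in increasing chlorguanide triazine. IC50 (µM, 50% growth inhibition by turbidity) was found for resistant and parent strains in folic acid (0.002 µg/ml) medium. Fold increase taken as IC50 resistant / IC50 sensitive.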

[2] = tested on: Lacticaseibacillus casei; assay: Antibacterial activity against chlorguanide triazine-resistant Lactobacillus casei ATCC 7469 assessed as reduction in growth; assay type: functional, organism-based
Outline: (§1)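 Folate-requiring strains grown in medium with folic acid, 0.002 µg/ml for S. faecium and 0.001 µg/ml for L. casei; P. cerevisiae given folinic acid, 0.001 µg/ml. Resistant substrains came from serial transfer in rising chlorguanide triazine, and the most resistant were used. Compounds tested up to 1000 µg/ml, or 100 µg/ml when supply was limited. Growth read as Klett turbidity; IC50 is the µM concentration giving 50% growth inhibition.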

[3] = tested on: Enterococcus faecium; assay: Antibacterial activity against chlorguanide triazine-resistant Streptococcus faecium ATCC 8043 assessed as reduction in growth in presence of 0.002 ug/ml folic acid; assay type: functional, organism-based; outline: as §1
[4] = tested on: Escherichia coli; assay: Antibacterial activity against sensitive Escherichia coli ATCC 10536 assessed as reduction in growth; assay type: functional, organism-based
Outline: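 Growth inhibition in Sahyun et al. medium plus 0.6% acid-hydrolyzed casein. Growth read as turbidity on a Klett-Summerson photoelectric colorimeter. IC50 is the micromolar concentration giving 50% growth inhibition. Top concentration was 1000 μg/ml, or 100 μg/ml when compound was limited.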

[5] = tested on: Pediococcus; assay: Antibacterial activity against chlorguanide triazine-resistant Pediococcus cerevisiae ATCC 808 assessed as reduction in growth in presence of 0.001 ug/ml folinic acid; assay type: functional; outline: as §1
[6] = Antibacterial activity against sensitive Pediococcus cerevisiae ATCC 808 assessed as reduction; assay type: functional
Outline: (§2)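 P. cerevisiae grown with folinic acid at 0.001 μg/ml in the earlier-described medium. Turbidity read on a Klett-Summerson colorimeter. IC50 is the micromolar concentration reducing growth to 50% of control. Top concentration was 1000 μg/ml, or 100 μg/ml when supply was limited.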

[7] = tested on: Enterococcus faecium; assay: Antibacterial activity against sensitive Streptococcus faecium ATCC 8043 assessed as reduction in growth; assay type: functional, organism-based; outline: as §1
[8] = tested on: Plasmodium berghei; assay: Antimalarial activity against Plasmodium berghei infected in sc dosed mouse assessed as active dose required to increase of 100% in mean survival time; assay type: functional; conditions: read-out: MED
Outline: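 Mice received a standard blood-induced P. berghei inoculum and were then treated with one subcutaneous dose of compound suspended in peanut oil. The minimum active dose is the lowest dose that raised mean survival time by 100%.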

[9] = tested on: Enterococcus faecium; assay: Antibacterial activity against chlorguanide triazine-resistant Streptococcus faecium ATCC 8043 assessed as reduction in growth; assay type: functional, organism-based; outline: as §1
[10] = tested on: Pediococcus; assay: Fold increase in resistance, ratio of IC50 for chlorguanide triazine-resistant Pediococcus cerevisiae ATCC 808 to IC50 for sensitive Pediococcus cerevisiae ATCC 808; assay type: functional
Outline: (§3)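 Resistant substrains were made by serial transfer in rising concentrations of cycloguanil, and the most resistant isolate of each organism was used. Both strains were assayed turbidimetrically under identical conditions. FIR = IC50 of the resistant strain divided by IC50 of the sensitive parent.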

[11] = tested on: Lacticaseibacillus casei; assay: Antibacterial activity against sensitive Lactobacillus casei ATCC 7469 assessed as reduction in growth in presence of 0.001 ug/ml folic acid; assay type: functional, organism-based
Outline: (§4)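 Folate-requiring strains in the medium of the earlier assay method. Folic acid was 0.002 μg/ml for S. faecium and 0.001 μg/ml for L. casei. Turbidity read on a Klett-Summerson colorimeter. IC50 is the micromolar concentration reducing growth to 50% of control. Top concentration was 1000 μg/ml, or 100 μg/ml if supply was limited.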

[12] = tested on: Pediococcus; assay: Antibacterial activity against sensitive Pediococcus cerevisiae ATCC 808 assessed as reduction in growth in presence of 0.001 ug/ml folinic acid; assay type: functional; outline: as §2
[13] = tested on: Lacticaseibacillus casei; assay: Fold increase in resistance, ratio of IC50 for chlorguanide triazine-resistant Lactobacillus casei ATCC 7469 to IC50 for sensitive Lactobacillus casei ATCC 7469; assay type: functional; outline: as §3
[14] = tested on: Lacticaseibacillus casei; assay: Antibacterial activity against chlorguanide triazine-resistant Lactobacillus casei ATCC 7469 assessed as reduction in growth in presence of 0.001 ug/ml folic acid; assay type: functional, organism-based; outline: as §1
[15] = tested on: Enterococcus faecium; assay: Antibacterial activity against sensitive Streptococcus faecium ATCC 8043 assessed as reduction in growth in presence of 0.002 ug/ml folic acid; assay type: functional, organism-based; outline: as §4
[16] = Antibacterial activity against chlorguanide triazine-resistant Pediococcus cerevisiae ATCC 808 assessed as reduction in growth; assay type: functional; outline: as §1
[17] = tested on: Plasmodium berghei; assay: Antimalarial activity against Plasmodium berghei infected in sc dosed mouse assessed as dose required to survivors for period of 60 days; assay type: functional
Outline: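 Mice infected with a blood-induced P. berghei inoculum were given one subcutaneous dose in peanut oil. Survivors at 60 days counted as cured. The minimum curative dose is the lowest dose that cured any mouse.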

[18] = tested on: Lacticaseibacillus casei; assay: Antibacterial activity against sensitive Lactobacillus casei ATCC 7469 assessed as reduction; assay type: functional, organism-based; outline: as §1
[19] = tested on: Escherichia coli; assay: Antibacterial activity against sensitive Escherichia coli ATCC 10536 assessed as reduction in growth in presence of p-aminobenzoic acid; assay type: functional, organism-based
Outline: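 Reversal test. Drug inhibition was challenged with PABA in Sahyun et al. medium plus 0.6% acid-hydrolyzed casein. Growth read as turbidity on a Klett-Summerson colorimeter. Scored as reversal or nonreversal of the drug inhibition.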

SMILES	Ratio IC50 [1]	IC50 [2] [µM]	inhibition [3]	IC50 [4] [µM]	inhibition [5]	IC50 [6] [µM]	IC50 [7] [µM]	minimal effective dose [8] [mg/kg]	IC50 [9] [µM]	Ratio IC50 [10]	inhibition [11]	inhibition [12]	Ratio IC50 [13]	inhibition [14]	inhibition [15]	IC50 [16] [µM]	MCD [17] [mg/kg]	IC50 [18] [µM]	inhibition [19]
Nc1nc(N)c2cc(SCc3ccc(Cl)cc3)ccc2n1	25	0.04	inactive	2.9	inactive	0.05	0.04	320	1	28	inactive	inactive	0.2	inactive	inactive	1.4	640	0.2	Active
Nc1nc(N)c2cc(NCc3ccc(Cl)c(Cl)c3)ccc2n1	330	0.03	inactive	33	inactive	0.2	0.006	20	2	3.5	inactive	inactive	0.08	inactive	inactive	0.7	80	0.4	Active
C/C(=C\C(=N\NC(=N)N)c1ccccc1)c1ccccc1	6	41	–	51	Active	25	11	160	60	0.5	Active	Active	1	Active	inactive	13	>640	48	Active
CCCCN(CCCC)CC(O)c1cc(-c2ccc(Cl)c(Cl)c2)nc2c(Cl)cc(Cl)cc12 (centres undefined)	2	250	Active	182	Active	290	327	5	572	1	Active	Active	2	Active	Active	354	20	170	Active
CN1CCCCC1CNc1nc(-c2ccc(Cl)c(Cl)c2)nc(C(Cl)(Cl)Cl)n1 (centres undefined)	0.97	3.2	Active	–	Active	4.9	132	160	128	1	Active	Active	1.1	Active	Active	3.8	320	3	–
CC(CNc1nc(Nc2ccc(Cl)c(Cl)c2)nc(C(Cl)(Cl)Cl)n1)N(C)C (centres undefined)	1	4.9	Active	–	Active	5.9	14.2	80	14.6	1	Active	Active	0.9	Active	Active	7.5	160	5.7	–
